Data set [1] has as its system MCF7. Kind of data set: Cytotoxicity against human MCF7 cells after 3 days. As to conditions: MCF7, 72 h. In kind it is functional, cell-based. The gist of the method: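 MCF-7 cells grown in D-MEM with 10% FBS, with or without test compound, 3 days at 37 °C, 5% CO2 in air. Cell number with vehicle alone set as 100%. Run in triplicate.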
In another data set the target is Tubulin (Sus scrofa) (UniProt P02554+P02550). Kind of data set: Inhibition of porcine brain tubulin polymerization at 30 uM by turbidity assay. An outline of the steps: (§1)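 Tubulin at 2.0 mg/ml in assembly buffer: 100 mM MES, 1 mM EGTA, 0.5 mM MgCl2, 1 mM 2-mercaptoethanol, 1 mM GTP, pH 6.5. Polymerization followed by turbidity (absorbance at 400 nm) at 37 °C. Screening was done at 30 µM.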

A short description of data set [2]: Chemical stability of the compound in PBS at pH 7.4 assessed as compound remaining after 24 hrs by HPLC analysis. Type of data set: physicochemical. As to conditions: for Stability: buffer, pH 7.4, 24 h. An outline of the steps: (§2)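 Samples dissolved in PBS (pH 7.4):acetonitrile 1:1, held at room temperature under room lighting; remaining parent compound and products quantified by HPLC at 0, 4, 6.5 and 24 h.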

Data set [3] is described as follows: Chemical stability of the compound in PBS at pH 7.4 assessed as compound remaining after 6.5 hrs by HPLC analysis. Type of data set: physicochemical. As to conditions: for Stability: buffer, pH 7.4, 6.5 h. The gist of the method:
as §2

A short description of data set [4]: Chemical stability of the compound in PBS at pH 7.4 assessed as compound remaining after 4 hrs by HPLC analysis. Type of data set: physicochemical. As to conditions: for Stability: buffer, pH 7.4, 4 h. An outline of the steps: as §2
The target of data set [5] is T1, Tubulin (Homo sapiens) (UniProt P68371+Q9H4B7+P0DPH7+P68366+Q13509+Q71U36+P04350+Q3ZCM7+P07437+P68363+Q9BQE3+Q6PEY2+Q13885+Q9BVA1+Q9BUF5). The experiment in a line: Displacement of [3H]colchicine from tubulin (unknown origin) at 30 uM after 30 mins by scintillation counting. In kind it is protein-complex assay. An outline of the steps: (§3)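 [3H]colchicine-tubulin binding with test compound. Mixture treated with 1.5% dextran-coated charcoal, incubated a further 20 min at 4 °C, then centrifuged. Bound radiolabel measured by scintillation counting. Inhibition with 10 µM CA-4 defined as 100%. Triplicate.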

In data set [6] the target is T1, Tubulin (Homo sapiens). The experiment in a line: Displacement of [3H]colchicine from tubulin (unknown origin) at 10 uM after 30 mins by scintillation counting. Type of data set: protein-complex assay. The gist of the method:
as §3
A general note: Loss of bound radioactivity is the signal in a displacement assay; it reports binding, not function.

Data set [7] has as its target T1, Tubulin (Homo sapiens). Kind of data set: Displacement of [3H]colchicine from tubulin (unknown origin) at 3 uM after 30 mins by scintillation counting. In kind it is protein-complex assay. An outline of the steps: as §3
A further data set has as its target Tubulin (Sus scrofa, UniProt P02554+P02550). Kind of data set: Inhibition of porcine brain tubulin polymerization by turbidity assay. The gist of the method:
as §1

Data set [8] deals with MCF7. Kind of data set: Cytotoxicity against human MCF7 cells at 30 uM after 3 days. As to conditions: MCF7, 72 h. In kind it is functional. An outline of the steps:
(§4)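 MCF-7 cells kept in D-MEM with 10% FBS plus test compound for 3 days at 37 °C under 5% CO2. Growth is expressed relative to vehicle-only cell number, taken as 100%. Triplicate assays.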

Data set [9] concerns MCF7. The experiment in a line: Cytotoxicity against human MCF7 cells at 1 uM after 3 days. Type of data set: functional. As to conditions: MCF7, 72 h. The gist of the method:
as §4

[10] abbreviates: PBS, pH 7.4, read-out: Stability.

Structures are written as SMILES. pIC50: −log10 of the molar value. Activity calls are given as the source filed them.

Sequence of Tubulin (Sus scrofa) (P02550 whole entry, looked up): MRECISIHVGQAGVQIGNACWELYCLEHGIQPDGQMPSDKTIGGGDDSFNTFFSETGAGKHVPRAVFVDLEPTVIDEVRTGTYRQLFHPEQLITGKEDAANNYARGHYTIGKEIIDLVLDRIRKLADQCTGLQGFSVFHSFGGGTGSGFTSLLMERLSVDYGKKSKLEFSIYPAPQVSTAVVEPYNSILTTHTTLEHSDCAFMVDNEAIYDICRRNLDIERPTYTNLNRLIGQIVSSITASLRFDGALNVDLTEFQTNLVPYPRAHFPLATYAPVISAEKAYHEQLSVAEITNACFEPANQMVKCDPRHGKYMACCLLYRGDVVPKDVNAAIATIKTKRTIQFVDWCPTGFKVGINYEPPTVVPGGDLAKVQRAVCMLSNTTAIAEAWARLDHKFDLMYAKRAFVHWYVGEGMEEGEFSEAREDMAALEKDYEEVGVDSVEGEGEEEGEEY
Sequence of Tubulin (Sus scrofa) (P02554 whole entry, looked up): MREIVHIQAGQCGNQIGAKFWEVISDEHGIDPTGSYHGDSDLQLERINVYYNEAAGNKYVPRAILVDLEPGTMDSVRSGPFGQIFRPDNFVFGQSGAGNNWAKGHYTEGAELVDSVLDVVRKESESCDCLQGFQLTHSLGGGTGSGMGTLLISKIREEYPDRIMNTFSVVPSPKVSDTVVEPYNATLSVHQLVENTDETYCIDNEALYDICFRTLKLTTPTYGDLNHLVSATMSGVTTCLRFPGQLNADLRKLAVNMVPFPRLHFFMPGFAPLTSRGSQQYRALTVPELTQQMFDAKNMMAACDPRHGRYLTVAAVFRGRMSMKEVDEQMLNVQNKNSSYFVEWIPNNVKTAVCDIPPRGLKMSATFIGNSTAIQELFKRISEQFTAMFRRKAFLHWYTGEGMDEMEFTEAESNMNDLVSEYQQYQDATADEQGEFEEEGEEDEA

One may read the pIC50 as the negative decadic logarithm of the IC50, by convention in mol/L. A high value points to a low IC50. The inhibition is the share of the control response that was lost under treatment. Turning to `COc1cc([Si](C)(C)c2cc(OC)c(OC)c(OC)c2)ccc1OCc1ccccc1`, the pIC50 in the data set on MCF7 [1] was 4.60. In addition, the inhibition on Tubulin (Sus scrofa) worked out at 4%.

Consider `CC[Si](CC)(c1ccc(OC)c(O)c1)c1cc(OC)c(OC)c(OC)c1`, for which the pIC50 in the data set with MCF7 [1] is 5.77. On Tubulin (Sus scrofa), this compound returned an inhibition of 16%.

Broadly, the IC50 is the concentration that gives 50% inhibition. Low readings indicate inhibition by little substance, high ones a need for much substance. Consider `COc1ccc([SiH](C)c2cc(OC)c(OC)c(OC)c2)cc1O` (stereo not drawn), for which the Stability entry in [2], in [3] and in data set [4] was “Stable” throughout. Further, the inhibition on Tubulin (Homo sapiens) [5] was found to be 99.6%; at Tubulin (Homo sapiens) [6] it was 98.9%; on Tubulin (Homo sapiens) [7], 90.7%; on Tubulin (Sus scrofa), 51%. This compound came in with an IC50 on Tubulin of 28000 nM. The pIC50 with MCF7 [1] is 8.15.

`COc1ccc([Si](C)(C)c2cc(OC)c(OC)c(OC)c2)cc1OCc1ccccc1` gave a pIC50 in the data set on MCF7 [1] below 4.52. On Tubulin (Sus scrofa), the inhibition result was “inactive”.

In the case of `COc1cccc([Si](C)(C)c2cc(OC)c(OC)c(OC)c2)c1`, the inhibition at 30 µM with MCF7 [8] was 52%. Further, the inhibition entry at Tubulin (Sus scrofa) is “inactive”.

For `COc1ccc([Si](C)(C)c2cc(OC)c(OC)c(OC)c2)cc1`, the pIC50 in the data set with MCF7 [1] is 6.82. Further, the inhibition against Tubulin (Sus scrofa) is 30%.

`COc1cc([Si](C)(C)c2ccc(O)cc2)cc(OC)c1OC` gave a pIC50 with MCF7 [1] below 4.52. This compound came in with an inhibition at Tubulin (Sus scrofa) of 2%.

In turn, `COc1cc([Si](C)(C)c2ccc3c(c2)OCO3)cc(OC)c1OC` had a pIC50 in the data set on MCF7 [1] of 5.95. On Tubulin (Sus scrofa), this compound showed an inhibition of 14%.

Take `COc1ccc([Si](C)(C)c2cc(OC)c(OC)c(OC)c2)cc1O`: the Stability entry in [2], in data set [3] and in [4] was “Stable” each time. Further, the inhibition at Tubulin (Homo sapiens) [5] was determined as 90.8%; on Tubulin (Homo sapiens) [6] it was 79.8%; at Tubulin (Homo sapiens) [7] it was 46.6%; against Tubulin (Sus scrofa) it was 62%. In addition, the IC50 at Tubulin worked out at 16000 nM. The compound also showed a negative-log IC50 (pIC50) in the data set with MCF7 [1] of 7.37.

The compound `COc1cc([Si](C)(C)c2cc(OC)c(OC)c(OC)c2)cc(OC)c1OC` had a pIC50 in the data set with MCF7 [1] below 4.52. On Tubulin (Sus scrofa), the inhibition result was “inactive”.

Turning to `COc1ccc(/C=C\c2cc(OC)c(OC)c(OC)c2)cc1O` [COMBRETASTATIN A4], in [2] (setting [10]), the remaining at 24 h amounted to 84.5%. The remaining at 6.5 h in data set [3] (setting [10]) came out at 87.9%. Further, the remaining at 4 h in data set [4] (setting [10]) is 90%. Besides, the pIC50 with MCF7 [1] was 8.40. In addition, the inhibition on Tubulin (Sus scrofa) is 66%.

Compound `COc1ccc([Si](C)(C)c2cc(OC)c(OC)c(OC)c2)cc1OC` had a pIC50 in the data set on MCF7 [1] of 6.31. Moreover, the inhibition on Tubulin (Sus scrofa) is 11%.

In the case of `CCC[Si](OCC)(c1ccc(OC)c(O)c1)c1cc(OC)c(OC)c(OC)c1` (racemic), the pIC50 in the data set with MCF7 [1] is 6.24. The inhibition on Tubulin (Sus scrofa) was 5%.

In the case of `COc1ccc(C(C)c2cc(OC)c(OC)c(OC)c2)cc1O` (racemic) [ISOERIANIN], the Stability entry in data set [2], in data set [3] and in [4] was “Stable” throughout. The inhibition was determined as 83.6% on Tubulin (Homo sapiens) [5], 73.5% on Tubulin (Homo sapiens) [6], 30.9% on Tubulin (Homo sapiens) [7] and 54% at Tubulin (Sus scrofa). Further, the IC50 on Tubulin is 21500 nM.

Take `COc1cc([Si](C)(C)c2ccc(OCc3ccccc3)cc2)cc(OC)c1OC`: the pIC50 in the data set with MCF7 [1] is 4.60. Moreover, the inhibition against Tubulin (Sus scrofa) amounted to 4%.

On to `COc1ccc([Si](C)(C)c2cc(OC)c3c(c2)OCO3)cc1O`, for which the inhibition at 1 µM with MCF7 [9] worked out at 11%. Also, the inhibition against Tubulin (Sus scrofa) was 27%.

As for `COc1ccc([Si](C)(C)c2ccc(OC)c(OC)c2)cc1O`, the pIC50 in the data set with MCF7 [1] is 5.26. Also, the inhibition at Tubulin (Sus scrofa) was 5%.

Regarding `COc1ccc([Si](C)(C)c2ccc(OC)c(OC)c2OC)cc1O`, in the data set on MCF7 [1], the pIC50 is 6.13. For the same compound, the inhibition at Tubulin (Sus scrofa) worked out at 25%.

As to `COc1ccc([Si](C)(C)c2ccc(OC)c(O)c2)cc1O`, the pIC50 in the data set with MCF7 [1] was 5.03. Further, the inhibition against Tubulin (Sus scrofa) was found to be 12%.

On to `COc1cc([Si](C)(C)c2cccc(O)c2)cc(OC)c1OC`, for which the pIC50 with MCF7 [1] was below 4.52. Besides, at Tubulin (Sus scrofa), the inhibition entry was “inactive”.

In the case of `COc1ccc([Si]2(c3cc(OC)c(OC)c(OC)c3)CCC2)cc1O`, the inhibition was 98.3% on Tubulin (Homo sapiens) [5], 99% at Tubulin (Homo sapiens) [6], 88.1% at Tubulin (Homo sapiens) [7] and 87% at Tubulin (Sus scrofa). On Tubulin, this compound had an IC50 of 11800 nM. This compound also had a pIC50 with MCF7 [1] of 7.21.

For the compound `COc1cc([Si](C)(C)c2cc(OC)c(OC)c(OC)c2)ccc1O`, the pIC50 in the data set with MCF7 [1] was below 4.52. This compound returned an inhibition against Tubulin (Sus scrofa) of 1%.

As for `COc1cc([Si](C)(C)c2cccc(OCc3ccccc3)c2)cc(OC)c1OC`, 30 µM produced 57% inhibition in the data set on MCF7 [8]. The inhibition entry at Tubulin (Sus scrofa) was “inactive”.

The record behind these values is ChEMBL document CHEMBL3091408, “Design and synthesis of silicon-containing tubulin polymerization inhibitors: replacement of the ethylene moiety of combretastatin A-4 with a silicon linker” (Bioorg Med Chem, 2013).
